pEC50: −log10 of the molar value. Several values for one entry are separate records, joined by “and”; a condition that tells them apart may be missing. Equal values may be shown once. Values belong to the molecule of their own block, whether it stands above or below them.
Columns and labels:
S1P4 (EDG6) = molecular target: T1, S1P4 (EDG6) (Homo sapiens, UniProt O95977); test: β-arrestin assay; type: cell-based
T1 sequence (O95977 1-384): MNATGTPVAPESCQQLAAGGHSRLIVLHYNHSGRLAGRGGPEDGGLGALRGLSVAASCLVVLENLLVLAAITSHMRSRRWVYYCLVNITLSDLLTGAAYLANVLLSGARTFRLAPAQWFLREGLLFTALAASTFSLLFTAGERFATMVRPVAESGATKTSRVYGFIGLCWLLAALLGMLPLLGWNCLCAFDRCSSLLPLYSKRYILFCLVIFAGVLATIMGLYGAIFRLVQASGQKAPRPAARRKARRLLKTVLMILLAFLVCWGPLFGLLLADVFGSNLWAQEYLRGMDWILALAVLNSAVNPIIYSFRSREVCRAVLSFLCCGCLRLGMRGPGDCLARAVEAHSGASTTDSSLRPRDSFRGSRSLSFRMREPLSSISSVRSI
Procedure, shortened: (§1)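 Test compound (DMSO stock), at a range of concentrations, was added for 2 or 4 h at 37 °C. Receptor–β-arrestin recruitment was read as β-galactosidase enzyme-fragment complementation, with chemiluminescence measured after 1 h in detection reagent at room temperature. Activity was computed from the concentration series.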

S1P3 (EDG3) = S1P3 (EDG3) (Homo sapiens, UniProt Q99500); test: β-arrestin assay; type: cell-based
S1P3 (EDG3), sequence (Q99500 whole entry): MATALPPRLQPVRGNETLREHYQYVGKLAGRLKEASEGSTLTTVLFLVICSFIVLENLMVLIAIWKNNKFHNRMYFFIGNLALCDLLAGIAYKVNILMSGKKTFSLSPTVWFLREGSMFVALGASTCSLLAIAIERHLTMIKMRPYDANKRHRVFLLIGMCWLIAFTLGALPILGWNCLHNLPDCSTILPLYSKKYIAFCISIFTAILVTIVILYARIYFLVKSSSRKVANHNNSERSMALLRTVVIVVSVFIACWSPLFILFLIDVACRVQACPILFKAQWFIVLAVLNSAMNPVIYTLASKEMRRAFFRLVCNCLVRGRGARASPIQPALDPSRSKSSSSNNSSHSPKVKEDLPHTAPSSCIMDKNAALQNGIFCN
Procedure, shortened: as §1

[1] = tested on: SDS-induced skin irritation; test: SDS-induced acute skin irritation and inflammation mouse model; type: in vivo; conditions: KM mice, MTX 1.5 mg/kg, data not shown
Procedure, shortened: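 Female KM mice had back hair removed and received 200 μL 15% SDS topically once daily for 7 days. From Day 8 they were dosed orally each day for 10 days with test compound (0.3–2.4 mg/kg, in water) or vehicle. On Day 18, skin thickness was measured. Skin was then fixed in 4% paraformaldehyde, cut into 5 μm H&E sections and scored blind (0–3 each) for epidermal thickening, fibroplasia, inflammatory infiltration and vasodilatation; n = 11.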

[2] = Heart rate measurement after a single oral dose; type: in vivo; conditions: SD rats, single oral dose 10 mg/kg
Procedure, shortened: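 Male SD rats (6–8 weeks) had baseline heart rate taken with a non-invasive rodent blood-pressure/heart-rate meter. They then received a single oral 10 mg/kg dose of test compound in distilled water, or vehicle. Heart rate was re-measured at 2, 4, 8, 12, 24 and 48 h after dosing; n = 5.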

[3] = tested on: peripheral blood lymphocytes; test: Peripheral blood lymphocytes; type: in vivo; conditions: SD rats, single oral dose (3 mg/kg), 1 week later
Procedure, shortened: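 Male SD rats (6–8 weeks) were randomised and bled (20 μL, tail vein) for a baseline (0 h) lymphocyte count on a haematology analyser. Each received one oral dose of test compound (0.3, 1 or 3 mg/kg, in distilled water) or vehicle. Lymphocytes were counted again at 2, 4, 8, 12, 24, 72, 96, 144 and 168 h; n = 5.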

- pEC50 (S1P4 (EDG6)): 7.31
- pEC50 (S1P3 (EDG3)): 7.75
SMILES: CCCCCCCCCCCCC/C=C/[C@@H](O)[C@@H](N)COP(=O)(O)O [S1P, Sphingosine-1-phosphate]

SMILES: CN(Cc1cnc2nc(N)nc(N)c2n1)c1ccc(C(=O)N[C@@H](CCC(=O)O)C(=O)O)cc1 [MTX, Methotrexate]
- Body weight during treatment [1]: started to decline from Day 10

SMILES: CCCCCCCCc1ccc(CCC(N)(CO)CO)cc1 [FTY720, fingolimod]
- Duration of heart rate decrease [2]: 12 h
- Heart rate decrease ([2]; as early as 2 h after treatment, 10 mg/kg): 22% and 20%
- Lymphocyte reduction 1 week after one administration [3]: 26%
